The subject of series [1] is CCRF-CEM. Nature of the series: Cytotoxicity against human CEM cells. In kind it is cell-based.
Series [2] concerns Human immunodeficiency virus 1. The series can be described thus: Antiviral activity against HIV1 3B infected in human CEM cells assessed as virus-induced giant cell formation after 4 days by microscopic analysis. The settings on record: Human immunodeficiency virus 1, 3B, CCRF-CEM, 96 h. Format: functional, organism-based. The gist of the method: (§1)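 CEM cells (∼3 × 10^5 cells/cm3) infected with 100 CCID50/mL of HIV-1(IIIB) or HIV-2(ROD), seeded into wells with compound dilutions. Giant cell formation examined microscopically after 4 days at 37 °C.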

Series [3] has as its system L1210. The series can be described thus: Cytostatic activity against mouse L1210 cells assessed as growth inhibition after 2 days by particle counting analysis. The settings on record: L1210, 48 h. In kind it is functional, cell-based. The essentials:
(§2)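 Tumor cells seeded and exposed to a range of compound concentrations. Cell number counted with a particle counter after 2 days (L1210, L1210/TK) or 3 days (CEM, CEM/TK, HeLa, HeLa TK, Caco-2, Colo-320).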

In series [4] the test system is CCRF-CEM. The series can be described thus: Cytostatic activity against human CEM cells assessed as growth inhibition after 3 days by particle counting analysis. In kind it is functional, cell-based. To be noted: 72 h. The essentials: as §2
Series [5] has as its system Human immunodeficiency virus 2. The series can be described thus: Antiviral activity against HIV2 ROD infected in human CEM cells assessed as virus-induced giant cell formation after 4 days by microscopic analysis. In kind it is functional, organism-based. To be noted: Human immunodeficiency virus 2, ISOLATE ROD, CCRF-CEM, 96 h. The essentials:
as §1

For another series, the system named is Huh-7. The series can be described thus: Cytotoxicity against human HuH7 cells. In kind it is cell-based. To be noted: human, huh-7; read-out: CC50.
Another series has as its system Hepatitis C virus. Nature of the series: Antiviral activity against Hepatitis C virus genotype 1b infected in human HuH7 cells assessed as inhibition of viral replication. To be noted: Huh-7, read-out: EC50. Format: functional, organism-based, Hepacivirus hominis.
A short description of series [6]: Cytotoxicity against HEL cells. In kind it is cell-based. The settings on record: human.
The test system of series [7] is HeLa. The series can be described thus: Cytostatic activity against human HeLa cells assessed as growth inhibition after 3 days by particle counting analysis. Format: functional, cell-based. To be noted: 72 h. The essentials: as §2
Series [8] relates to L1210. Nature of the series: Cytostatic activity against thymidine kinase-deficient mouse L1210 cells assessed as growth inhibition after 2 days by particle counting analysis. In kind it is functional, cell-based. The settings on record: L1210, 48 h. The essentials: as §2
For series [9], the system named is CCRF-CEM. Nature of the series: Cytostatic activity against thymidine kinase-deficient human CEM cells assessed as growth inhibition after 3 days by particle counting analysis. Format: functional, cell-based. The settings on record: 72 h. The essentials:
as §2

A further series concerns Caco-2. Nature of the series: Cytostatic activity against human Caco2 cells assessed as growth inhibition after 3 days by particle counting analysis. In kind it is functional, cell-based. The settings on record: Caco-2, 72 h. The essentials: as §2
The test system of a further series is COLO 320. The series can be described thus: Cytostatic activity against human COLO320 cells assessed as growth inhibition after 3 days by particle counting analysis. Format: functional, cell-based. The settings on record: COLO 320, 72 h. The gist of the method: as §2
In series [10] the test system is HeLa. Nature of the series: Cytostatic activity against thymidine kinase-deficient human HeLa cells assessed as growth inhibition after 3 days by particle counting analysis. In kind it is functional, cell-based. To be noted: 72 h. The essentials: as §2

For orientation: CC50 means the concentration giving 50% cytotoxicity. What is called EC50 is the concentration that produces a half-maximal response. What is called IC50 is the concentration at which inhibition is half-maximal. Molecule `C[C@H](NP(=O)(N[C@@H](C)C(=O)OCC(C)(C)C)OC[C@@H]1CC[C@H](n2cnc3c(N)ncnc32)O1)C(=O)OCC(C)(C)C` yielded a CC50 in the series on CCRF-CEM [1] of 35 µM. The EC50 turned out to be 0.1 µM in series [2] and 0.049 µM in [5]. For the same molecule, the IC50 in the series on L1210 [3] worked out at 76 µM; in the series on CCRF-CEM [4] it was 36 µM.
On to `C[C@H](NP(=O)(N[C@@H](C)C(=O)OCc1ccccc1)OC[C@@]1(N=[N+]=[N-])O[C@@H](n2ccc(N)nc2=O)[C@H](O)[C@@H]1O)C(=O)OCc1ccccc1`, for which, in the series with Huh-7, the CC50 was greater than 100 µM. For the same molecule, the EC50 with Hepatitis C virus was greater than 40 µM.
Taken in the same sequence, the figures for `C[C@H](NP(=O)(N[C@@H](C)C(=O)OCC(C)(C)C)OC[C@@]1(N=[N+]=[N-])O[C@@H](n2ccc(N)nc2=O)[C@H](O)[C@@H]1O)C(=O)OCC(C)(C)C` were 72 µM and greater than 40 µM.
The molecule `Cc1cn([C@H]2C[C@H](N=[N+]=[N-])[C@@H](COP(=O)(N[C@@H](C)C(=O)OCC(C)(C)C)N[C@@H](C)C(=O)OCC(C)(C)C)O2)c(=O)[nH]c1=O` had a CC50 in the series with CCRF-CEM [1] of 75 µM. The values for the EC50 in [2] and in series [5] were 0.0083 µM and 0.013 µM, respectively.
With `C[C@H](NP(=O)(N[C@@H](C)C(=O)OCC(C)(C)C)OC[C@@]1(N=[N+]=[N-])O[C@@H](n2ccc(=O)[nH]c2=O)[C@H](O)[C@@H]1O)C(=O)OCC(C)(C)C`, in the series on Huh-7, the CC50 is greater than 100 µM. Further, the EC50 with Hepatitis C virus was found to be 22 µM.
In series [6], `CCCCCc1ccc(-c2cc3cn([C@H]4C[C@H](O)[C@@H](CO)O4)c(=O)nc3o2)cc1` [CF1743] displayed an MCC of no less than 20 µM.
The molecule `Cc1cn([C@H]2C[C@H](N=[N+]=[N-])[C@@H](CO)O2)c(=O)[nH]c1=O` [ZIDOVUDINE] displayed a half-maximal cytotoxic concentration (CC50) in the series with CCRF-CEM [1] greater than 250 µM. The half-maximal effective concentration (EC50) came out at 0.012 µM in series [2] and 0.067 µM in [5].
For the molecule `C[C@H](NP(=O)(N[C@@H](C)C(=O)OCc1ccccc1)OC[C@@H]1C=C[C@H](n2cnc3c(NC4CC4)nc(N)nc32)C1)C(=O)OCc1ccccc1`, the IC50 worked out at 23 µM in the series with HeLa [7], 54 µM in the series with L1210 [3] and 19 µM in the series with CCRF-CEM [4]. The EC50 in [2] came out at 0.56 µM; in [5], 1.1 µM.
On to `Nc1ncnc2c1ncn2[C@H]1CC[C@@H](CO)O1`, for which the 50% cytotoxic concentration (CC50) in the series with CCRF-CEM [1] is greater than 250 µM. In addition, the IC50 with HeLa [7], in the series with L1210 [3] and in the series on CCRF-CEM [4] was greater than 250 µM each time. The EC50 is 7.2 µM in series [2] and 2.8 µM in series [5].
Regarding `C[C@H](NP(=O)(N[C@@H](C)C(=O)OCc1ccccc1)OC[C@@]1(N=[N+]=[N-])O[C@@H](n2ccc(=O)[nH]c2=O)[C@H](O)[C@@H]1O)C(=O)OCc1ccccc1`, the CC50 in the series with Huh-7 is greater than 100 µM. Moreover, in the series with Hepatitis C virus, the EC50 is greater than 40 µM.
In the case of `C[C@H](NP(=O)(N[C@@H](C)C(=O)OCc1ccccc1)OC[C@H]1O[C@@H](n2ccc(N)nc2=O)CS1)C(=O)OCc1ccccc1`, the IC50 with L1210 [8] came to 57 µM; with HeLa [7] it was 93 µM; in the series on CCRF-CEM [9] it was 106 µM; in the series on L1210 [3], 86 µM; in the series with Caco-2 it was 87 µM; in the series with COLO 320, 85 µM. Further, the results for the half-inhibitory concentration (IC50) with CCRF-CEM [4] and with HeLa [10] were 116 µM and 38 µM, respectively. Also, the EC50 in series [2] and in series [5] was greater than 50 µM each time.
As to `C[C@H](NP(=O)(N[C@@H](C)C(=O)OCC(C)(C)C)OC[C@@H]1C=C[C@H](n2cnc3c(NC4CC4)nc(N)nc32)C1)C(=O)OCC(C)(C)C`, the IC50 in the series on HeLa [7] worked out at 36 µM; with L1210 [3], 48 µM; in the series with CCRF-CEM [4], 27 µM. Besides, the EC50 in series [2] is 1.5 µM; in series [5], 1.2 µM.
Consider `CCOc1nc(N)nc2c1ncn2[C@@H]1O[C@H](COP(=O)(N[C@@H](C)C(=O)OCC(C)(C)C)N[C@@H](C)C(=O)OCC(C)(C)C)[C@@H](O)[C@@]1(C)F`, for which the CC50 in the series with Huh-7 came out at 73 µM. In addition, the 50% effective concentration (EC50) in the series on Hepatitis C virus turned out to be 0.05 µM.

The record behind these values is ChEMBL document CHEMBL3085645, “Design, synthesis and biological evaluation of phosphorodiamidate prodrugs of antiviral and anticancer nucleosides” (Eur J Med Chem, 2013).
